# pIC50, pKd: −log10 of the molar value. Active and inactive are the calls of the source. No cut-off for these calls is given here.
# Columns and labels:
# [1] = Inhibition of Escherichia coli NAD-dependent DNA ligase
# DNA ligase = DNA ligase (Staphylococcus aureus, UniProt Q9AIU7); assay: Inhibition of Staphylococcus aureus NAD-dependent DNA ligase
# [2] = target: DNA ligase 1 (Homo sapiens) (UniProt P18858); assay: Inhibition of human DNA Ligase 1 at 25 uM
# Escherichia coli [3] = assay: Antibacterial activity against tolC/rfaC-deficient Escherichia coli harboring ligA251 mutant; type: functional
# Outline: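 MIC read-out. The E. coli strain carries only the ligA251 allele (L15F exchange), which gives more than 20-fold reduced ligation activity and sensitizes it to LigA inhibitors.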
# Escherichia coli [4] = assay: Antibacterial activity against tolC/rfaC-deficient Escherichia coli; type: functional
# [5] = target: T1, Dihydrofolate reductase (Homo sapiens) (UniProt P00374); assay: Inhibition of human DHFR at 25 uM
# T1 sequence (whole entry): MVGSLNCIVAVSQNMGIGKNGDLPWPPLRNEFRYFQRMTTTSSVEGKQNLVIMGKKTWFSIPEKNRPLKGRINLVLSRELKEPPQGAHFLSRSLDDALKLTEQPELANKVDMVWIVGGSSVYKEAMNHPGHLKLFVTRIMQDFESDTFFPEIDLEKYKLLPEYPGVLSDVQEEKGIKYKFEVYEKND
# [6] = target: T1, Dihydrofolate reductase (Homo sapiens); assay: Inhibition of human DHFR
# [7] = target: DNA ligase 1 (Homo sapiens) (UniProt P18858); assay: Inhibition of human DNA Ligase 1
# Streptococcus pneumoniae = assay: Antibacterial activity against wild type Streptococcus pneumoniae A-216 by CLSI dilution method; type: functional
# Haemophilus influenzae = assay: Antibacterial activity against wild type Haemophilus influenzae A921 by CLSI dilution method; type: functional
# Staphylococcus aureus = assay: Antibacterial activity against wild type Staphylococcus aureus ATCC 29213 by CLSI dilution method; type: functional
# [8] = Inhibition of Streptococcus pneumoniae NAD-dependent DNA ligase assessed as equilibrium dissociation constant
# DNA ligase 1 (Homo sapiens), sequence (P18858 whole entry): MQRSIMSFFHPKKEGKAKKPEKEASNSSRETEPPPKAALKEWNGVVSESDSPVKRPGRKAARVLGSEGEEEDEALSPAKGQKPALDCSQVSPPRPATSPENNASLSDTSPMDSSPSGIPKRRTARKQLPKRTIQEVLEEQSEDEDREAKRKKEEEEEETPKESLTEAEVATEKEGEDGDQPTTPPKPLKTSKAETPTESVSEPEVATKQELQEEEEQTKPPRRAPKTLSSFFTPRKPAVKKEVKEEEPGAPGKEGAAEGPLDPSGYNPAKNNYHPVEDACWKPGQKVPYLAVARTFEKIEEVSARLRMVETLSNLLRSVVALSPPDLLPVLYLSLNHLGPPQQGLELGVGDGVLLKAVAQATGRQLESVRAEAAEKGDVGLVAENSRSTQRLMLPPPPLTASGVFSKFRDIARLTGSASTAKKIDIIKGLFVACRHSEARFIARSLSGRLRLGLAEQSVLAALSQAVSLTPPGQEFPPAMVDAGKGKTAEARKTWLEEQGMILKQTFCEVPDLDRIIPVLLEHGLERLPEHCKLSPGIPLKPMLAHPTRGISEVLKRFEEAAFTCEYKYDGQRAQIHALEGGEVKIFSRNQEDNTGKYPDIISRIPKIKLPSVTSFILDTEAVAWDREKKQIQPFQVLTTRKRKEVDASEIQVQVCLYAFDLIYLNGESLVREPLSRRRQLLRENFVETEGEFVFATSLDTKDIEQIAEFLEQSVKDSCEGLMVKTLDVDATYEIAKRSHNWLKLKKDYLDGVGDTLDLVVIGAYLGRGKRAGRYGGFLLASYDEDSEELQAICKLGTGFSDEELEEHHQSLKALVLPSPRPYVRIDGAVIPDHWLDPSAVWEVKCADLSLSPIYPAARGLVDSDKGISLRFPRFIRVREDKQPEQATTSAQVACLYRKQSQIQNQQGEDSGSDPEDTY
# DNA ligase, sequence (Q9AIU7 whole entry): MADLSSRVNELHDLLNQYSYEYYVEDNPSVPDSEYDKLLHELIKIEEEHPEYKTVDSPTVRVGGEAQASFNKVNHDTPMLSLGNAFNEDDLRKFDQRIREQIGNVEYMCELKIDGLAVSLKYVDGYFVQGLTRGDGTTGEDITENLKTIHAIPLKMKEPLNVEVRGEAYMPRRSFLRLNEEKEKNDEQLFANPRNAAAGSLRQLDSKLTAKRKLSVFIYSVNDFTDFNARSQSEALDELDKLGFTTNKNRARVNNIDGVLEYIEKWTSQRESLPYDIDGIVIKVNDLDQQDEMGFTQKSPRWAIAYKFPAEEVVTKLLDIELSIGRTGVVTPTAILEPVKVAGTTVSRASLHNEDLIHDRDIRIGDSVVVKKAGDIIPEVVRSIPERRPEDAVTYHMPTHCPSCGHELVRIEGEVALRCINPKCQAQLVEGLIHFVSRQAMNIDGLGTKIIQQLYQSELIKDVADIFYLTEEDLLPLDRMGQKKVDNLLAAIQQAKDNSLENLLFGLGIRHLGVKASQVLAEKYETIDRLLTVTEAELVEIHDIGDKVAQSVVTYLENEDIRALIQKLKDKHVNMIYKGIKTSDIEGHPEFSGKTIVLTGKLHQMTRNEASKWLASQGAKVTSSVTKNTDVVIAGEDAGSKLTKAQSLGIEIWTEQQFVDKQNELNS
SMILES,pIC50 [1],pIC50 (DNA ligase),inhibition [2],MIC (Escherichia coli [3]) [µg/mL],MIC (Escherichia coli [4]) [µg/mL],inhibition [5],inhibition [6],inhibition [7],MIC (Streptococcus pneumoniae) [µg/mL],MIC (Haemophilus influenzae) [µg/mL],MIC (Staphylococcus aureus) [µg/mL],pKd [8]
COc1nc2nc(N)nc(N)c2nc1C,4.60,5.60,inactive,2,> 16,inactive,–,–,–,–,–,–
NC(=O)c1cc2c(N3CCC(O)CC3)c(Br)c(C(F)(F)F)nc2nc1N,6.15,–,–,0.25,8,–,inactive,inactive,16,> 16,> 16,7.41
Cc1c(Cc2ccncc2)c(Cl)nc2nc(N)c(C(N)=O)cc12,6.00,–,–,0.25,> 16,–,inactive,inactive,8,2,> 16,6.93
C=CCc1c(Cl)nc2nc(N)c(C(N)=O)cc2c1C,6.10,–,–,0.125,8,–,inactive,inactive,> 16,4,8,6.94
CC(C)(C)OC(=O)N1CC(c2nc3nc(N)c(C(N)=O)cc3cc2Br)C1,< 5.30,–,–,–,> 16,–,inactive,inactive,> 16,> 16,> 16,5.58
COCCc1cc(C(F)(F)F)nc2nc(N)c(C(N)=O)cc12,5.00,–,–,2,> 16,–,inactive,inactive,> 16,4,> 16,6.34
CC(C)(OCc1ccccc1)c1nc2nc(N)c(C(N)=O)cc2cc1Br,< 5.30,–,–,8,> 16,–,inactive,inactive,> 16,> 16,> 16,5.37
CC(C)c1cc2cc(C(N)=O)c(N)nc2nc1C(F)(F)F,6.10,–,–,1,> 16,–,inactive,inactive,> 16,8,16,6.82
NC(=O)c1cc2c(-c3ccccc3)cc(C(F)(F)F)nc2nc1N,5.60,–,–,0.5,32,–,inactive,inactive,> 16,8,> 16,6.63
NC(=O)c1cc2c(CCO)cc(C(F)(F)F)nc2nc1N,5.00,–,–,1,> 16,–,inactive,inactive,> 16,1,> 16,6.37
NC(=O)c1cc2cc(CCc3ccccc3)c(C(F)(F)F)nc2nc1N,< 5.00,–,–,32,> 16,–,inactive,inactive,> 16,> 16,> 16,5.92
NC(=O)c1cc2ccc(C(F)(F)F)nc2nc1N,6.30,–,–,0.125,16,–,inactive,inactive,> 16,0.5,8,7.00
NC(=O)c1cc2cc(Br)c(C3CCCC3)nc2nc1N,6.30,–,–,4,> 16,–,inactive,inactive,> 16,> 16,> 16,6.74
NC(=O)c1cc2c(N3CC[C@@H](O)C3)c(Br)c(C(F)(F)F)nc2nc1N,6.15,–,–,0.125,4,–,inactive,inactive,8,8,8,7.51
NC(=O)c1cc2c(N3CC[C@@H](N)C3)c(Br)c(C(F)(F)F)nc2nc1N,6.00,–,–,1,> 16,–,inactive,inactive,> 16,8,> 16,7.07
CC(C)(C)c1nc2nc(N)c(C(N)=O)cc2cc1Br,6.52,–,–,0.25,8,–,inactive,inactive,8,2,4,7.11
NC(=O)c1cc2cc(C3CC3)c(C(F)(F)F)nc2nc1N,6.40,–,–,0.125,2,–,inactive,inactive,16,0.5,1,7.08
NC(=O)c1cc2c(N3CC(O)C3)c(Br)c(C(F)(F)F)nc2nc1N,6.30,–,–,0.125,4,–,inactive,inactive,> 16,4,16,7.37
Cc1cc2cc(C(N)=O)c(N)nc2nc1C(F)(F)F,6.30,–,–,0.063,0.5,–,inactive,inactive,8,0.25,4,7.32
NCc1cc(C(F)(F)F)nc2nc(N)c(C(N)=O)cc12,5.60,–,–,1,> 16,–,inactive,inactive,> 16,4,> 16,6.99
NC(=O)c1cc2cc(C3CCCC3)c(C(F)(F)F)nc2nc1N,5.60,–,–,4,> 16,–,inactive,inactive,16,16,> 16,6.82
NC(=O)c1cc2c3c(c(Cl)nc2nc1N)CC3,6.22,–,–,0.25,8,–,inactive,inactive,> 16,8,16,6.82
CN(CCO)c1c(Br)c(C(F)(F)F)nc2nc(N)c(C(N)=O)cc12,6.15,–,–,0.5,> 16,–,inactive,inactive,8,4,8,7.24
NC(=O)c1cc2cc(Cc3ccccc3)c(C(F)(F)F)nc2nc1N,6.10,–,–,0.125,16,–,inactive,inactive,> 16,4,> 16,6.85
C=Cc1cc2cc(C(N)=O)c(N)nc2nc1C(F)(F)F,6.40,–,–,0.125,8,–,inactive,inactive,> 16,1,2,7.05
Cc1c(Cc2ccccc2)c(Cl)nc2nc(N)c(C(N)=O)cc12,6.30,–,–,0.125,4,–,inactive,inactive,4,2,4,6.97
Nc1ccc2c(Cl)cc(C(F)(F)F)nc2n1,4.60,–,–,–,–,–,–,–,–,–,–,–
CCc1cc2cc(C(N)=O)c(N)nc2nc1C(F)(F)F,6.22,–,–,0.25,8,–,inactive,inactive,> 16,2,4,7.12
Cc1cc(C(F)(F)F)nc2nc(N)c(C(N)=O)cc12,6.30,–,–,0.25,4,–,inactive,inactive,> 16,0.5,8,7.32
NC(=O)c1cc2cc(CO)c(C(F)(F)F)nc2nc1N,6.30,–,–,2,> 16,–,inactive,inactive,> 16,2,> 16,6.41
